# Calls of active or inactive are those of the source. No cut-off for these calls is given here.
# Columns and labels:
# MH3924A [1] = assay: Cellular uptake in rat MH3924A cells; format: ADME, cell-based
# How it was run: (§1)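 Cultured tumour cells grown on coverslips, incubated with 50 µM dye conjugate for 1, 4 and 24 h, then imaged by confocal laser scanning microscopy. Parallel incubations were run with benzyl viologen, a polyamine uptake inhibitor. B16 cells were also co-cultured with 3T3YMT-MP non-tumour cells, which express yellow fluorescent protein in mitochondria. Unlabelled cells served as reference.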
# B16 [2] = assay: Increase in fluorescence in mouse B16 cells after 24 hrs relative to control; format: functional, cell-based
# How it was run: (§2)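 Quantitative uptake assay: tumour cells incubated with dye for 24 h. Cell-associated fluorescence is expressed as percent increase over unlabelled tumour cells.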
# MH3924A [3] = assay: Increase in fluorescence in rat MH3924A cells after 24 hrs relative to control; format: functional, cell-based; how it was run: as §2
# MH3924A [4] = assay: Cellular uptake in rat MH3924A cells xenografted in nude Balc C nu/nu mouse by fluorescence imaging; format: ADME, cell-based; conditions: in vivo
# How it was run: (§3)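 Male Balb/c nu/nu nude mice (about 20 g) carrying subcutaneous MH3924A rat hepatoma (3–8 mm diameter). Dye given as an iv bolus via lateral tail vein, 500 lmol/kg; PBS-injected controls. Under ip ketamine/xylazine (1 mL/kg), open surgery with chest or abdominal incision. Cooled CCD imaging at 10 min, 1 h and 4 h, 60 s exposure, about 5 cm distance. Photon counts summed per equal-size region of interest (11.6 mm2) over 1 min.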
# Mus musculus [5] = species: Mus musculus; assay: Distribution in bladder of MH3924A hepatoma bearing nude Balc C nu/nu mouse by fluorescence imaging; format: ADME, organism-based, Urinary bladder; conditions: in vivo; how it was run: as §3
# Mus musculus [6] = species: Mus musculus; assay: Distribution in muscle of MH3924A hepatoma bearing nude Balc C nu/nu mouse by fluorescence imaging; format: ADME, organism-based, Muscle tissue; conditions: in vivo; how it was run: as §3
# Mus musculus [7] = species: Mus musculus; assay: Distribution in lung of MH3924A hepatoma bearing nude Balc C nu/nu mouse by fluorescence imaging; format: ADME, organism-based; conditions: in vivo; how it was run: as §3
# B16 [8] = assay: Cellular uptake in mouse B16 cells; format: ADME, cell-based; how it was run: as §1
# B16 [9] = assay: Cytotoxicity against mouse B16 cells assessed as inhibition of colony formation at 25 uM after 4 hrs; format: functional, cell-based
# How it was run: (§4)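 Colony forming assay in MH3924A and B16 cells. Cells were exposed to dye for 4 h (1–250 µM tested across dyes) and colonies were scored 8 days later. Colony formation is expressed as percent of untreated controls.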
# MH3924A [10] = assay: Cytotoxicity against rat MH3924A cells assessed as inhibition of colony formation at 25 uM after 4 hrs; format: functional, cell-based; how it was run: as §4
Drug uptake (MH3924A [1]),Drug uptake (MH3924A [4]),Drug uptake (Mus musculus [5]),Drug uptake (Mus musculus [6]),Drug uptake (Mus musculus [7]),Drug uptake (B16 [8]),Compound,Drug uptake (B16 [2]) [%],Drug uptake (MH3924A [3]) [%],Activity (B16 [9]),Activity (MH3924A [10])
Active,Active,Active,Not Active,Not Active,,CNc1ccccc1C(=O)NCCCCNCCCN,19,16,,
Not Active,,,,,Not Active,NCCCNCCCCNC(=O)C[C@H](NC(=O)c1ccc(-c2c3ccc(=O)cc-3oc3cc(O)ccc23)c(C(=O)O)c1)C(=O)NCC(=O)NCC(N)=O,,,,
Active,,,,,Active,Cc1cc2cc3cc(C)c(NC(=O)CC(N)C(=O)NCCCCNCCCN)cc3nc2cc1N (stereo not drawn) [ASPARTYL(ACRIDINE YELLOW G)SPERMIDINE],,,Active,Active
